Source: ChEMBL document CHEMBL1155677, “Inhibitory effects on HIV-1 protease of constituents from the wood of Xanthoceras sorbifolia” (J Nat Prod, 2000)
pIC50: −log10 of the molar value.

What was measured:
[1] = target: Protease (Human immunodeficiency virus 1) (UniProt Q9YQ12); assay: Inhibition of HIV1 protease at 100 ug/ml
Outline: (§1)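 HIV-1 protease inhibition was measured with a commercial HIV protease assay kit, which supplied both the enzyme and the reagents. Acetyl pepstatin from the same kit served as the positive control. The assay was run and percent inhibition calculated by a previously published procedure. Fractions were tested at 100 µg/mL.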

Protease = Protease (Human immunodeficiency virus 1, UniProt Q9YQ12); assay: Inhibition of HIV1 protease; outline: as §1
Chain of Protease (Q9YQ12 whole entry): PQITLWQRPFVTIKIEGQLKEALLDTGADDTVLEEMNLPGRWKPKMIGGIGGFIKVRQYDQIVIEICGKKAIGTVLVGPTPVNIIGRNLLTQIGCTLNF

Chain of Protease (Human immunodeficiency virus 1) (Q9YQ12 as listed by the source): as the sequence (Q9YQ12 whole entry) above

SMILES	inhibition [1] [%]	pIC50 (Protease)
CC(C)=CCC[C@H](C(=O)O)[C@@H]1CC[C@]2(C)C3=CC[C@@H]4[C@](C)(CC[C@@H](O)[C@]4(C)CO)[C@H]3CC[C@@]12C	26	< 3.67
CC(C)=CCC[C@H](C(=O)O)[C@@H]1CC[C@]2(C)C3=CC[C@@H]4[C@](C)(CCC(=O)[C@]4(C)CO)[C@H]3CC[C@@]12C [XANTHOCERASIC ACID]	14	< 3.67
CC(C)=CCC[C@H](C(=O)O)[C@@H]1CC[C@]2(C)C3=CC[C@H]4C(C)(C)[C@@H](O)CC[C@]4(C)[C@H]3CC[C@@]12C	50	3.66
C=C(CC[C@@H](C)[C@H]1CC[C@@]2(C)[C@@H]3CC[C@H]4C(C)(C)[C@@H](O)CC[C@@]45C[C@@]35CC[C@]12C)C(C)C	19	< 3.64
CC(=O)N[C@H](C(=O)N[C@H](C(=O)N[C@@H](CC(C)C)[C@@H](O)CC(=O)N[C@@H](C)C(=O)N[C@@H](CC(C)C)[C@@H](O)CC(=O)O)C(C)C)C(C)C [ACETYLPEPSTATIN]	100	6.63
CC(=O)OC[C@@]1(C)C(=O)CC[C@@]2(C)[C@H]1CC=C1[C@@H]2CC[C@@]2(C)[C@H]([C@H](CCC=C(C)C)C(=O)O)CC[C@]12C	26	< 3.71

The remaining lines, values ahead:

inhibition [1] [%]	pIC50 (Protease)	SMILES
53	3.67	CC(C)=CCC[C@H](C(=O)O)[C@@H]1CC[C@]2(C)C3=CC[C@@H]4[C@](C)(CC[C@H](O)[C@]4(C)CO)[C@H]3CC[C@@]12C
90	4.36	CC(C)=CCC[C@H](C(=O)O)[C@@H]1CC[C@]2(C)C3=CC[C@H]4C(C)(C)C(=O)CC[C@]4(C)[C@H]3CC[C@@]12C
89	3.93	Oc1cc(O)c2c(c1)O[C@@]1(c3cc(O)c(O)c(O)c3)Oc3cc(O)c4c(c3[C@@H]2[C@H]1O)O[C@H](c1ccc(O)c(O)c1)[C@H](O)C4
96	4.66	CC1(C)CC[C@]2(C(=O)O)CC[C@]3(C)C(=CC[C@@H]4[C@@]5(C)CC[C@H](O)C(C)(C)[C@@H]5CC[C@]43C)[C@@H]2C1 [OLEANOLIC_ACID]
-2	< 3.76	Oc1cc(O)c2c(c1)O[C@@]1(c3ccc(O)c(O)c3)Oc3cc(O)c4c(c3[C@@H]2[C@H]1O)O[C@H](c1ccc(O)c(O)c1)[C@H](O)C4 [PROANTHOCYANIDIN A2]
